The nature of experiment [1]: inhibitors of TNFa-induced NFkB p65 translocation, primary screen, imaging, HUVEC, MLSMR starter and 10KST1 sets (AID 438;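 active = inhibition above 20% together with a positive visual image hit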;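 also: compound added about 3h40 before a 20 min TNFalpha stimulation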;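 as to inhibition: signal is the nuclear over cytoplasmic p65 intensity ratio per well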). Conditions: HUVEC TNFa-induced p65 nuclear translocation; cell count: measured here: nuclei count (cytotoxicity indicator), at 2.08 µM; inhibition: at 2 µM, stronger effect = higher value, 0% TNFa-plus-vehicle, 100% no-TNFa wells.
Experiment [2] is described as follows: reduction of polyQ htt aggregates in cells – imaging, exon1htt(103Q)mCFP cells, high-content imaging, primary screen (AID 483;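 active = visual image review flags a hit and inhibition of aggregation exceeds 20%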;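 also: compound exposure lasted 3 days before fixation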;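 as to nuclei count: percent of the per-plate median nuclei count of sample wells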). Conditions: exon1htt(103Q)mCFP cell line, aggregate imaging, at 2 µM; inhibition of aggregation: stronger effect = higher value; nuclei count: measured here: cell count, toxicity.
Experiment [3] in a line: endothelial E-selectin expression blockers – imaging, HUVEC, immunofluorescence, MLSMR starter and 10KST1 sets, primary screen (AID 487;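 active = visually confirmed hit in the image check and inhibition above 20%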;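 as to inhibition: signal is fraction of cell area covered by stained E-selectin grains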;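 as to nuclei count: 100% = median nuclei count of all wells on the same plate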). Conditions: HUVEC TNFalpha-induced E-selectin immunofluorescence imaging, at 2 µM; inhibition: stronger effect = higher value; nuclei count: measured here: cell number, toxicity.
Experiment [4] concerns the target Voltage-gated potassium channel subunit beta-2 (Rattus norvegicus) (UniProt P62483). Put plainly: inhibitors of rat Kvbeta2 reductase activity – biochemical, NADPH fluorescence, primary screen (AID 622;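 active = fluorescence slope higher than the sample average by over 3 SD, cut at about -0.22 in these data, passing the limit was not always enough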;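 also: slope of raw intensity against log time taken from 70 to 1610 s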). Conditions: recombinant KvBeta, 4-cyanobenzaldehyde reduction, at 10 µM, stronger effect = higher value.
The target is the same in experiment [5]. The experiment can be described thus: enhancers of rat Kvbeta2 NADPH turnover – biochemical, NADPH fluorescence, primary screen (AID 623).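 Also: fluorescence intensity change per second fitted from 20 to 320 s.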 Conditions: Recombinant KvBeta, NADPH fluorescence decrease slope, 10 min; at 10 µM; stronger effect = lower value.
For experiment [6], the target named is Muscarinic acetylcholine receptor M4 (Homo sapiens) (UniProt P08173). Put plainly: M4-linked GIRK flux change, two-sided – cell-based, HEK293 M4/GIRK, thallium flux, BTC-AM, M4 allosteric agonist project, primary screen (AID 625;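 active = fluorescence slope after compound addition differing from the mean of all tested samples at 99.7% confidence, mostly higher but some lower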;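 also: thallium influx through GIRK channels coupled to M4 in HEK293 cells with BTC-AM dye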). Conditions: at 10 µM, actives lie on both sides. The essentials: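 Material: HEK293 cells with M4 receptor and GIRK channels; Times: cells overnight at 37 °C, BTC-AM loading 1 h, reads 2 min total; Technique: kinetic BTC-AM fluorescence sampled at 1 Hz, 10 s pre-addition baseline; Read-out basis: slope over 15–24 s of trace normalized to starting intensity; Controls: carbachol positive, DMSO negative.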
Chain of Muscarinic acetylcholine receptor M4 (Homo sapiens) (P08173 whole entry, looked up): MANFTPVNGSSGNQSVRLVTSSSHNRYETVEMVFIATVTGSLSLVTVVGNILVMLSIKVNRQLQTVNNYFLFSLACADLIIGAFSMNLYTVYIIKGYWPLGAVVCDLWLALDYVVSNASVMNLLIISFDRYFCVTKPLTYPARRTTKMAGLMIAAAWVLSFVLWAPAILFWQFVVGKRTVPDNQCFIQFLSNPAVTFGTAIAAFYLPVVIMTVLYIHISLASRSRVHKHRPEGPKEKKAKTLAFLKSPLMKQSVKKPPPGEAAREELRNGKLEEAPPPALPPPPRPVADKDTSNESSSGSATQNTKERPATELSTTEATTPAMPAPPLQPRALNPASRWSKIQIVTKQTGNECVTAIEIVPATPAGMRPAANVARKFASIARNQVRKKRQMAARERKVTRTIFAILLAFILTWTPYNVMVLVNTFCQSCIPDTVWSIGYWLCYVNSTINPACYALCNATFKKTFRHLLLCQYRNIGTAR

Experiment [7] can be described thus: blockers of RIG-like receptor reporter activation – cell-based, Sendai virus stimulus, luciferase, 10K MLSCN set, TLR/RLR signaling modifier project, primary screen (AID 602276;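 active = inhibition at or above 50% at 10 µM; inactive = inhibition below 50%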;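 also: firefly luciferase from ISG56 promoter only with Renilla not read in this screen; 0% = Sendai virus plus DMSO and 100% = medium plus DMSO without virus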). Conditions: HEK293 RL24 IRF3 luciferase reporter, at 10 µM, stronger effect = higher value. (A reporter such as luciferase makes a cellular process visible.)
A short description of experiment [8]: TLR3 IRF3 reporter activation blockers – cell-based, poly I:C stimulus, luciferase, 10K MLSCN set, primary screen (AID 602277;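 active = inhibition of the reporter signal at or above 50%; inactive = inhibition below 50%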). Conditions: HEK293-TLR3 RL24 IRF3 luciferase reporter, at 10 µM, stronger effect = higher value.

Calls of active or inactive are those of the source.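 The calls were made as follows, unless noted: active = NADPH fluorescence slope more negative than the mean of all samples by about 3 SD, 99.7% confidence; inactive = the rest.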

Broadly, the inhibition is the relative decrease from the control value, in per cent.

Chain of Voltage-gated potassium channel subunit beta-2 (Rattus norvegicus) (P62483 whole entry, looked up): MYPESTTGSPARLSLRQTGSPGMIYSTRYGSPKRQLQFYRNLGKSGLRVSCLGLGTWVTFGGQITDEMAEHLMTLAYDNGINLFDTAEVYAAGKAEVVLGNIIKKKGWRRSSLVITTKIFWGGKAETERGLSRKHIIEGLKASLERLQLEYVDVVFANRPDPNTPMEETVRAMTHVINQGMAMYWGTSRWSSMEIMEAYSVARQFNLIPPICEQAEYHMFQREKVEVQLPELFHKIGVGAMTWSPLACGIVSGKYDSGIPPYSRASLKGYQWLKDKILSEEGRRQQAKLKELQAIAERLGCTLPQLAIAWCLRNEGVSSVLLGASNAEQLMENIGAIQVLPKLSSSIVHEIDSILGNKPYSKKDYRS

As for `Cc1ccc(S(=O)(=O)NCCCCC(NC(=O)OC(C)(C)C)C(=O)O)cc1` (stereo not drawn) (tested in a mixture with another compound), in experiment [1], the cell count stood at 631. Also, the inhibition in experiment [1] was 1.1% (inactive); in experiment [3], 34.4% (inactive); in experiment [7], 15.2% (inactive); in experiment [8] it was 13.1% (inactive). Also, the inhibition of aggregation in experiment [2] was 5.6% (inactive). The nuclei count in experiment [2] came out at 99.5%; in experiment [3] it was 95.6%. The fluorescence slope was -0.6 (inactive) in experiment [4] and 0.00344 (inactive) in experiment [6]. In addition, the NADPH fluorescence slope in experiment [5] is -3.1e-06 (inactive).
Consider `O=C(NCc1ccccc1)N1CCn2c(nc3ccccc32)C1`, for which the cell count in experiment [1] was determined as 555. Also, the inhibition in experiment [1] was 2.5% (inactive); in experiment [3] it was -13.3% (inactive); in experiment [7], -0.797% (inactive); in experiment [8], -7.43% (inactive). Besides, the inhibition of aggregation in experiment [2] is 8.2% (inactive). The nuclei count in experiment [2] stood at 99.6%; in experiment [3] it was 111%. In addition, the values for the fluorescence slope in experiment [4] and in experiment [6] were -0.413 (inactive) and 0.00568 (inactive), respectively. For the same molecule, the NADPH fluorescence slope in experiment [5] is -2.6e-05 (inactive).
`CCN(CC)S(=O)(=O)c1ccc(C(=O)Oc2ccc3c(c2)OCO3)cc1`: in experiment [1], the cell count came out at 603. Besides, the inhibition in experiment [1] is -8.9% (inactive); in experiment [3], -19.8% (inactive); in experiment [7], 1.83% (inactive); in experiment [8], 9.42% (inactive). For the same molecule, the inhibition of aggregation in experiment [2] was -5% (inactive). For the same molecule, the figures for the nuclei count in experiment [2] and in experiment [3] were 108% and 110%, respectively. For the same molecule, the fluorescence slope in experiment [4] is -0.477 (inactive); in experiment [6] it was 0.00717 (inactive). The NADPH fluorescence slope in experiment [5] is 1.4e-07 (inactive).
Take `CCCCOC(=O)Nc1nc2ccc(OC)cc2s1`: in experiment [1], the cell count stood at 743. Further, the inhibition in experiment [1] is -10.1% (inactive); in experiment [3] it was -29.1% (inactive); in experiment [7], -0.307% (inactive); in experiment [8], -118% (inactive). Besides, the inhibition of aggregation in experiment [2] is 7.1% (inactive). Also, the nuclei count worked out at 100% in experiment [2] and 108% in experiment [3]. For the same molecule, the results for the fluorescence slope in experiment [4] and in experiment [6] were -0.324 (inactive) and 0.00658 (inactive), respectively. Also, the NADPH fluorescence slope in experiment [5] is -5.1e-05 (inactive).
Turning to `CC(C)CCn1c(SCC#N)nc2c(sc3ccccc32)c1=O`, the cell count in experiment [1] worked out at 718. Further, the inhibition was -3.6% (inactive) in experiment [1], -60.1% (inactive) in experiment [3], 6.8% (inactive) in experiment [7] and 14.8% (inactive) in experiment [8]. Besides, the inhibition of aggregation in experiment [2] is 0.6% (inactive). Also, the values for the nuclei count in experiment [2] and in experiment [3] were 117% and 119%, respectively. The fluorescence slope is -0.485 (inactive) in experiment [4] and 0.00662 (inactive) in experiment [6]. Further, in experiment [5], the NADPH fluorescence slope is -2.4e-05 (inactive).
`CCOC(=O)C1=C(C)Nc2ncnn2C1c1cc(OC)ccc1OC` (stereo not drawn): the cell count in experiment [1] was 465. Moreover, the inhibition in experiment [1] was 4.5% (inactive); in experiment [3], -356% (inactive); in experiment [7], 16.3% (inactive); in experiment [8], 1.62% (inactive). In addition, the inhibition of aggregation in experiment [2] was -7.4% (inactive). Besides, the nuclei count in experiment [2] stood at 97.1%; in experiment [3], 126%. Further, the fluorescence slope was -0.236 (inactive) in experiment [4] and 0.00778 (inactive) in experiment [6]. Moreover, the NADPH fluorescence slope in experiment [5] was -2.1e-05 (inactive).
For `COc1cccc(-c2cc(C(=O)Nc3cc(C)n(Cc4ccc(Cl)cc4)n3)no2)c1`, the cell count in experiment [1] is 498. For the same molecule, the inhibition in experiment [1] is -5.7% (inactive); in experiment [3], 38.9% (inactive); in experiment [7] it was 18.7% (inactive); in experiment [8], -60.3% (inactive). The inhibition of aggregation in experiment [2] was 10.2% (inactive). The nuclei count in experiment [2] and in experiment [3] was 100% in each case. The values for the fluorescence slope in experiment [4] and in experiment [6] were -0.211 (inactive) and 0.0105 (inactive), respectively. For the same molecule, in experiment [5], the NADPH fluorescence slope was -2.5e-05 (inactive).
For the molecule `O=C(COn1nnc2ccc(C(F)(F)F)cc21)Nc1nnc(-c2ccccc2)o1`, the cell count in experiment [1] is 704. For the same molecule, the inhibition in experiment [1] was -3.6% (inactive); in experiment [3], 108% (active); in experiment [7], 2.7% (inactive); in experiment [8], 10.1% (inactive). Further, the inhibition of aggregation in experiment [2] is -0.6% (inactive). The values for the nuclei count in experiment [2] and in experiment [3] were 110% and 80.2%, respectively. In addition, the fluorescence slope in experiment [4] is -0.503 (inactive); in experiment [6] it was 0.005 (inactive). Further, the NADPH fluorescence slope in experiment [5] was -0.000163 (inactive).
Regarding `Cc1[nH]c(=O)[nH]c(=O)c1S(=O)(=O)Nc1ccc(Oc2ccccc2)cc1`, in experiment [1], the cell count came out at 638. Moreover, the inhibition in experiment [1] was -3.2% (inactive); in experiment [3] it was -25.8% (inactive); in experiment [7], 19.8% (inactive); in experiment [8], 24.8% (inactive). In experiment [2], the inhibition of aggregation was -7.6% (inactive). Further, the values for the nuclei count in experiment [2] and in experiment [3] were 117% and 107%, respectively. Besides, the results for the fluorescence slope in experiment [4] and in experiment [6] were -0.574 (inactive) and 0.00503 (inactive), respectively. Also, in experiment [5], the NADPH fluorescence slope was -2.9e-05 (inactive).
As for `O=c1c2c(nc3nc(COc4ccccc4)[nH]n13)CCC2`, the cell count in experiment [1] amounted to 305. Further, the inhibition in experiment [1] was 5.6% (inactive); in experiment [3], -89.8% (inactive); in experiment [7], 15.2% (inactive); in experiment [8] it was 18% (inactive). In addition, in experiment [2], the inhibition of aggregation was 19.9% (inactive). For the same molecule, the nuclei count was 100% in experiment [2] and 102% in experiment [3]. Also, the fluorescence slope was -0.539 (inactive) in experiment [4] and 0.00436 (inactive) in experiment [6]. In experiment [5], the NADPH fluorescence slope was -9.7e-06 (inactive).
On to `O=C(NC1CC2CCC1C2)c1ccc(CN2CCOCC2)cc1` (stereo not drawn), for which the cell count in experiment [1] stood at 362. For the same molecule, the inhibition was 6.1% (inactive) in experiment [1], -7.2% (inactive) in experiment [3], -25.1% (inactive) in experiment [7] and -53.4% (inactive) in experiment [8]. Besides, in experiment [2], the inhibition of aggregation is 4.3% (inactive). The values for the nuclei count in experiment [2] and in experiment [3] were 91.8% and 99.5%, respectively. Besides, the fluorescence slope is -0.466 (inactive) in experiment [4] and 0.0046 (inactive) in experiment [6]. The NADPH fluorescence slope in experiment [5] is -5.1e-05 (inactive).
For `CC1CCN(CCCNC(=O)c2cn(C)c3ccc(S(=O)(=O)N4CCCC4)cc3c2=O)CC1`, the cell count in experiment [1] was 515. The inhibition was 1.8% (inactive) in experiment [1], 18.8% (inactive) in experiment [3], 3.75% (inactive) in experiment [7] and 21.7% (inactive) in experiment [8]. For the same molecule, the inhibition of aggregation in experiment [2] was 0% (inactive). The values for the nuclei count in experiment [2] and in experiment [3] were 93.4% and 61.5%, respectively. Further, the fluorescence slope in experiment [4] was -0.321 (inactive); in experiment [6] it was 0.00713 (inactive). Further, the NADPH fluorescence slope in experiment [5] is -5.9e-05 (inactive).
Regarding `Nc1c(C2=NCCO2)nnn1Cc1ccccc1`, in experiment [1], the cell count was determined as 612. For the same molecule, the inhibition in experiment [1] is 4.2% (inactive); in experiment [3], -130% (inactive); in experiment [7] it was 19.1% (inactive); in experiment [8] it was 19.1% (inactive). Moreover, the inhibition of aggregation in experiment [2] is 19.4% (inactive). The nuclei count in experiment [2] is 79.3%; in experiment [3] it was 149%. The fluorescence slope was -0.597 (inactive) in experiment [4] and 0.00414 (inactive) in experiment [6]. For the same molecule, the NADPH fluorescence slope in experiment [5] is -4.6e-05 (inactive).

The record behind these values is PubChem BioAssay.
